Many of the other results were omitted from the sample, so hits are more common in it than they were.
A1 apoptosis 2 = compounds inhibiting A1, read as caspase activation | MEF A1-2A-BIM cells, caspase-Glo luminescence, 3 h; percent of clofoctol response, DMSO zero | caspase activation, % (concentration not given with the values) | 24,000 tested, under 10 active | AID 2465; in the data active means caspase activation above about 5.9%
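system = A1-2A-BIM-expressing MEF cells | quantity = 2500 MEF cells/well | dosing = 50 nL compound per well, pinned | schedule = overnight cell settling, then 3 h compound exposure, 37 °C | signal = luminescence from DEVD-luciferin Caspase-Glo reagent, 1:1 in 50 mM HEPES, 1 h RT | read-out = Caspase-3/7 activation, seen as rise in luminescence signal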
INS-1E ATP HTS = preserves ATP levels in cytokine-treated INS-1E cells. INS-1E cytokine-induced death, ATP luminescence, 48 h; normalised: neutral wells 0, positive control 100. protection from cytokine-induced ATP loss, % at 10 µM. hit rate 0.1% among 20,000. AID 488910;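 active means mean replicate protection from cytokine-induced ATP loss at least 50% and at least 75% of replicates each reaching 50%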
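Assay system – rat INS-1E insulinoma cell line · Quantity – 8000 cells per well · Buffer or medium – RPMI without phenol red, 5% FBS · Schedule – 48 h co-treatment, 10 min post-lysis read · Technique – luminescent ATP assay (CellTiter-Glo)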
T cruzi intra = inhibitors of intracellular Trypanosoma cruzi; intracellular Trypanosoma cruzi in host cells, plate reader; activity score (inhibition), % at 5.01 µM; hit rate 4.9% among 22,000; in the data active means activity score above about 55%;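 further: parasites and compound incubated about four days before reading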
Of the large screens only hits and unclear results are named; the others gave an inactive call.

O=C(N/N=C/c1ccc(OCc2ccccc2)cc1O)c1ccccc1O	none (no result: INS-1E ATP HTS, T cruzi intra)
C[C@H](CO)N1C[C@H](C)[C@@H](CN(C)Cc2ccc(Oc3ccccc3)cc2)Oc2c(NC(=O)c3ccncc3)cccc2C1=O	T cruzi intra 65.7
Cc1ccc(S(=O)(=O)Nc2ccc3c(c2)CC(=O)N([C@@H](C)CO)C[C@@H](C)[C@@H](CN(C)Cc2ccc(-c4ccccc4)cc2)O3)cc1	T cruzi intra 71
NC(=O)[C@@H]1[C@H]2C(=O)O[C@H](c3ccccc3)[C@H](c3ccccc3)N2[C@H](c2ccc(O)cc2)[C@@]12C(=O)Nc1ccc(C#CCCO)cc12	none (no result: INS-1E ATP HTS, T cruzi intra)
Cc1noc(C)c1S(=O)(=O)Nc1ccc2c(c1)CC(=O)N([C@@H](C)CO)C[C@@H](C)[C@H](CN(C)Cc1ccc(Cl)c(Cl)c1)O2	none (no result: INS-1E ATP HTS, T cruzi intra)
C[C@H](CO)N1C[C@H](C)[C@H](CN(C)C(=O)Nc2ccc(F)cc2)Oc2ncc(C#Cc3ccc(C(F)(F)F)cc3)cc2C1=O	T cruzi intra 88 (no result: A1 apoptosis 2, INS-1E ATP HTS)
C[C@H](CO)N1C[C@H](C)[C@H](CN(C)CC2CC2)Oc2c(NC(=O)Nc3ccc(C(F)(F)F)cc3)cccc2C1=O	T cruzi intra 82
C[C@H](CO)N1C[C@H](C)[C@H](CN(C)Cc2ccc(Cl)c(Cl)c2)Oc2c(NC(=O)c3ccc(-c4nccs4)cc3)cccc2C1=O	T cruzi intra 60 (no result: A1 apoptosis 2)
C[C@H](CO)N1C[C@H](C)[C@H](CN(C)C(=O)NC2CCCCC2)Oc2ncc(C#Cc3ccc(F)cc3)cc2C1=O	none
C[C@@H]1CN([C@@H](C)CO)C(=O)Cc2cc(NS(=O)(=O)c3cccs3)ccc2O[C@H]1CN(C)S(=O)(=O)c1ccc(Cl)cc1	none (no result: INS-1E ATP HTS, T cruzi intra)
O=C(NO)c1ccc(C(=O)N/N=C/c2ccccc2[N+](=O)[O-])cc1	none
O=C1c2ccccc2C(=O)N1[C@@H]1CCCN(Cc2cccc(OCCO)c2)C1	none (no result: INS-1E ATP HTS, T cruzi intra)
C[C@H](CO)N1C[C@H](C)[C@H](CN(C)Cc2ccc(Cl)c(Cl)c2)Oc2c(NC(=O)CCCCCC(=O)Nc3ccccc3N)cccc2C1=O	T cruzi intra 66
C[C@H](CO)N1C[C@H](C)[C@@H](CN(C)Cc2ccc(C(=O)Nc3ccccc3N)cc2)Oc2ccc(NC(=O)C3CC3)cc2CC1=O	none (no result: INS-1E ATP HTS, T cruzi intra)
C[C@@H]1CCCCO[C@@H](CN(C)C(=O)Nc2ccc3c(c2)OCO3)[C@@H](C)CN([C@@H](C)CO)C(=O)c2cc(NC(=O)Nc3ccc(C(F)(F)F)cc3)ccc2O1	none (no result: INS-1E ATP HTS, T cruzi intra)
O=C(CCCCC(=O)N/N=C/c1ccc(F)c(Oc2ccccc2)c1)NO	none (no result: A1 apoptosis 2)
O=C(O)CCCCCC(=O)N/N=C/c1ccccc1Cl	none
CC(C)NC(=O)Nc1ccc2c(c1)CC(=O)N([C@@H](C)CO)C[C@@H](C)[C@@H](CN(C)Cc1ccc(-c3ccccc3)cc1)O2	none
COCCOC(=O)N1C(=O)[C@@]2(c3cc(C#Cc4ccc(OC)cc4)ccc31)[C@H](C(=O)N1CCCCCCC1)[C@H]1C(=O)O[C@H](c3ccccc3)[C@H](c3ccccc3)N1[C@@H]2c1ccc(O)cc1	none (no result: INS-1E ATP HTS, T cruzi intra)
Cc1noc(C)c1S(=O)(=O)Nc1ccc2c(c1)C(=O)N([C@@H](C)CO)C[C@@H](C)[C@@H](CN(C)Cc1ccc(Cl)c(Cl)c1)O2	none (no result: A1 apoptosis 2)
O=C(N/N=C/c1ccccc1)c1ccccn1	none
COc1ccc(NC(=O)Nc2ccc3c(c2)C(=O)N([C@H](C)CO)C[C@H](C)[C@@H](CN(C)CC2CCCCC2)OCCCC[C@@H](C)O3)cc1	T cruzi intra 76 (no result: A1 apoptosis 2)
C[C@@H]1CN([C@H](C)CO)C(=O)c2cccc(NS(=O)(=O)c3cccs3)c2O[C@@H]1CN(C)C(=O)Nc1ccc(C(F)(F)F)cc1	T cruzi intra 71
CO[C@H]1O[C@H](CO)[C@@H](OC(=O)CCc2ccccc2)[C@H](OC(=O)c2cc3ccccc3[nH]2)[C@H]1OC(=O)c1cc2ccccc2[nH]1	none (no result: INS-1E ATP HTS, T cruzi intra)
O=C1c2ccccc2C(=O)N1[C@@H]1CCN(Cc2cccc(OCCO)c2)C1	none (no result: INS-1E ATP HTS, T cruzi intra)
C[C@@H]1CN([C@H](C)CO)C(=O)Cc2cc(NS(=O)(=O)c3ccc(Cl)cc3)ccc2O[C@@H]1CN(C)Cc1ccc(-c2ccccc2)cc1	T cruzi intra 67 (no result: A1 apoptosis 2)
C[C@H]1CN([C@@H](C)CO)C(=O)c2cccc(NC(=O)c3ccc(-c4nccs4)cc3)c2O[C@H]1CN(C)Cc1ccc(Cl)c(Cl)c1	T cruzi intra 62
O=C(CCCCCCC(=O)Nc1ccccc1O)N/N=C/c1cc(O)ccc1[N+](=O)[O-]	none
O=C(CCCCCC(=O)Nc1ccccc1O)N/N=C/c1cc(Br)cs1	none
COc1ccc(NC(=O)Nc2ccc3c(c2)CC(=O)N([C@H](C)CO)C[C@@H](C)[C@H](CN(C)Cc2ccc(Cl)c(Cl)c2)O3)cc1	T cruzi intra inconclusive (no result: A1 apoptosis 2)
C[C@H]1CN([C@@H](C)CO)C(=O)c2cc(NC(=O)Nc3ccc(C(F)(F)F)cc3)ccc2O[C@H]1CN(C)Cc1ccc(-c2ccccc2)cc1	T cruzi intra 58 (no result: A1 apoptosis 2)
COc1ccc(CN(C)C[C@H]2Oc3ccc(NC(=O)C4CCCCC4)cc3CC(=O)N([C@H](C)CO)C[C@H]2C)cc1	none
C[C@@H]1CCCCO[C@H](CN(C)C(=O)Nc2ccc3c(c2)OCO3)[C@@H](C)CN([C@H](C)CO)C(=O)c2cc(NC(=O)Nc3ccc(C(F)(F)F)cc3)ccc2O1	T cruzi intra 76 (no result: A1 apoptosis 2)
Cc1ccc(S(=O)(=O)Nc2ccc3c(c2)CC(=O)N([C@H](C)CO)C[C@H](C)[C@H](CN(C)Cc2ccccc2)O3)cc1	none
C[C@H](CO)N1C[C@H](C)[C@@H](CN(C)S(=O)(=O)c2ccccc2)Oc2c(NC(=O)c3nc4ccccc4s3)cccc2C1=O	none (no result: A1 apoptosis 2)
C[C@H](CO)N1C[C@H](C)[C@@H](CN(C)Cc2ccc(-c3ccccc3)cc2)Oc2c(NC(=O)NC3CCCCC3)cccc2C1=O	T cruzi intra 68 (no result: A1 apoptosis 2)
COc1ccc(CN(C)C[C@H]2Oc3ccc(NC(=O)C4CCCCC4)cc3CC(=O)N([C@@H](C)CO)C[C@@H]2C)cc1	T cruzi intra 64 (no result: A1 apoptosis 2)
O=C(NO)c1ccc(C(=O)N/N=C/c2ccccc2O)cc1	none
CCn1c2ccccc2c2cc(/C=N/NC(=O)CCCCCCC(=O)OC)ccc21	none (no result: A1 apoptosis 2)
COc1ccc(S(=O)(=O)N(C)C[C@H]2Oc3ccc(NS(=O)(=O)c4ccc(Cl)cc4)cc3CC(=O)N([C@@H](C)CO)C[C@H]2C)cc1	T cruzi intra 62
C[C@H]1CN([C@@H](C)CO)C(=O)Cc2cc(NS(=O)(=O)c3ccc(Cl)cc3)ccc2O[C@@H]1CN(C)CC1CCCCC1	none
C[C@H]1CN([C@@H](C)CO)C(=O)Cc2cc(NC(=O)Nc3ccccc3)ccc2O[C@H]1CN(C)Cc1ccc2c(c1)OCO2	none (no result: A1 apoptosis 2)
C[C@@H]1CN([C@H](C)CO)C(=O)c2cccc(NC(=O)c3ccncc3)c2O[C@H]1CN(C)Cc1ccc(C(F)(F)F)cc1	T cruzi intra 79
C[C@H]1CN([C@@H](C)CO)C(=O)c2cccc(NC(=O)Nc3ccccc3)c2O[C@H]1CN(C)S(=O)(=O)c1ccccc1	none
COc1ccc(C#Cc2ccc3c(c2)[C@]2(C(=O)N3)[C@H](C(=O)NC[C@H](O)c3ccccc3)[C@H]3C(=O)O[C@H](c4ccccc4)[C@H](c4ccccc4)N3[C@@H]2c2ccc(O)cc2)cc1	none (no result: INS-1E ATP HTS, T cruzi intra)
